# Reference: ChEMBL document CHEMBL2040779, “Multidentate (18)F-polypegylated styrylpyridines as imaging agents for Aβ plaques in cerebral amyloid angiopathy (CAA)” (J Med Chem, 2011)
# Calls of active or inactive are those of the source. The rule behind the calls is not given here.
# Assays:
# [1] = target: T1, Amyloid-beta precursor protein (Homo sapiens, UniProt P05067); assay: Displacement of [18F]-amyvid from amyloid-beta aggregates in alzheimer's disease patient brain homogenates after 1 hr; format: tissue-based
# T1 sequence (P05067 whole entry): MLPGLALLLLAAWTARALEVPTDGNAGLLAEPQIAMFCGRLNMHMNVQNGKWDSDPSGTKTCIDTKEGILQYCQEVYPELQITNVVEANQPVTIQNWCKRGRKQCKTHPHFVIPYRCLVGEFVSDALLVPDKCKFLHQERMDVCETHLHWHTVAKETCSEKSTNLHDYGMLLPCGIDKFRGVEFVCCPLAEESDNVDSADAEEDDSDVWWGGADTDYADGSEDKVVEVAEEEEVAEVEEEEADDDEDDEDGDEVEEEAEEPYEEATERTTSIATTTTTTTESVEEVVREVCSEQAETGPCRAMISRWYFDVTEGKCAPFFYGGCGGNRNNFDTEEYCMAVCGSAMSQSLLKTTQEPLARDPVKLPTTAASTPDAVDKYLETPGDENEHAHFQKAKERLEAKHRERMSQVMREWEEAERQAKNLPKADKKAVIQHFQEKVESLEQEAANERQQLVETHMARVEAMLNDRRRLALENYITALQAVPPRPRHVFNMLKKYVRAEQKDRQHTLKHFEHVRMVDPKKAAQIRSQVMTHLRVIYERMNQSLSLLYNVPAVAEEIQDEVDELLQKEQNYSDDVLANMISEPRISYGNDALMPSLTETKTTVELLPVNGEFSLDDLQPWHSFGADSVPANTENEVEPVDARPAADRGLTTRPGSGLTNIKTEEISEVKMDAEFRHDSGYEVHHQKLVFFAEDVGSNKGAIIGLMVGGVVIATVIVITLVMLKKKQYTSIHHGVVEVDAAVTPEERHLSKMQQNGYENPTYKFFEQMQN
# Procedure, shortened: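 Competition binding in post-mortem AD brain tissue homogenates against [¹⁸F]5 bound to Aβ aggregates. Results are expressed as inhibition constants (Ki, nM).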
# [2] = target: T1, Amyloid-beta precursor protein; assay: Binding affinity to amyloid-beta plaque in cerebral blood vessels of alzheimer's disease patient cerebral amyloid angiopathy region of brain after 1 hr; format: tissue-based; conditions: tested as the 18F-labelled form
# Procedure, shortened: (§1)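 Post-mortem occipital sections (20 μm) from frozen brains of confirmed CAA, AD and control subjects. The ¹⁸F-labelled tracer was applied in 40% ethanol for 1 h. Sections were washed twice for 2 min in saturated Li₂CO₃/40% ethanol, once for 2 min in 40% ethanol, then rinsed 30 s in water. Dried sections were exposed to film for 12−18 h and the images digitized.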
# [3] = target: T1, Amyloid-beta precursor protein; assay: Binding affinity to amyloid-beta plaque in parenchymal region of alzheimer's disease patient brain after 1 hr; conditions: tested as the 18F-labelled form; procedure, shortened: as §1
# [4] = target: T1, Amyloid-beta precursor protein; assay: Binding affinity to amyloid-beta plaque in cerebral blood vessels of normal human cerebral amyloid angiopathy region of brain after 1 hr; format: tissue-based; conditions: tested as the 18F-labelled form; procedure, shortened: as §1
# [5] = target: T1, Amyloid-beta precursor protein; assay: Binding affinity to amyloid-beta plaque in parenchymal region of normal human brain after 1 hr; format: tissue-based; conditions: tested as the 18F-labelled form; procedure, shortened: as §1
# Blood [6] = assay: Biodistribution in ICR mouse blood at 925 KBq, iv after 2 mins by gamma counting; format: ADME, organism-based; conditions: in vivo
# Procedure, shortened: (§2)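 The ¹⁸F tracer was given iv to normal ICR mice (n = 6 per time point). Animals were killed by cardiac excision under isoflurane at 2 or 30 min. Organs were removed, weighed and γ-counted. %dose/g was calculated against counts of a 100-fold diluted aliquot of the injectate (1% of initial dose), counted at the same time.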
# Muscle tissue [7] = assay: Biodistribution in ICR mouse muscle at 925 KBq, iv after 2 mins by gamma counting; format: ADME, organism-based; conditions: in vivo; procedure, shortened: as §2
# Kidney [8] = assay: Biodistribution in ICR mouse kidney at 925 KBq, iv after 2 mins by gamma counting; format: ADME, organism-based; conditions: in vivo; procedure, shortened: as §2
# Liver [9] = assay: Biodistribution in ICR mouse liver at 925 KBq, iv after 2 mins by gamma counting; format: ADME, organism-based; conditions: in vivo; procedure, shortened: as §2
# Brain [10] = assay: Biodistribution in ICR mouse brain at 925 KBq, iv after 2 mins by gamma counting; format: ADME, organism-based; conditions: in vivo; procedure, shortened: as §2
# Bone [11] = assay: Biodistribution in ICR mouse bone at 925 KBq, iv after 2 mins by gamma counting; format: ADME, organism-based, Bone element; conditions: in vivo; procedure, shortened: as §2
# Blood [12] = assay: Biodistribution in ICR mouse blood at 925 KBq, iv after 30 mins by gamma counting; format: ADME, organism-based; conditions: in vivo, 0.5 h; procedure, shortened: as §2
# Muscle tissue [13] = assay: Biodistribution in ICR mouse muscle at 925 KBq, iv after 30 mins by gamma counting; format: ADME, organism-based; conditions: in vivo, 0.5 h; procedure, shortened: as §2
# Kidney [14] = assay: Biodistribution in ICR mouse kidney at 925 KBq, iv after 30 mins by gamma counting; format: ADME, organism-based; conditions: in vivo, 0.5 h; procedure, shortened: as §2
# Liver [15] = assay: Biodistribution in ICR mouse liver at 925 KBq, iv after 30 mins by gamma counting; format: ADME, organism-based; conditions: in vivo, 0.5 h; procedure, shortened: as §2
# Brain [16] = assay: Biodistribution in ICR mouse brain at 925 KBq, iv after 30 mins by gamma counting; format: ADME, organism-based; conditions: in vivo, 0.5 h; procedure, shortened: as §2
# Bone [17] = assay: Biodistribution in ICR mouse bone at 925 KBq, iv after 30 mins by gamma counting; format: ADME, organism-based, Bone element; conditions: in vivo, 0.5 h; procedure, shortened: as §2
# [18] = target: T1, Amyloid-beta precursor protein; assay: Binding affinity to amyloid-beta plaque in cerebral blood vessels of alzheimer's disease patient cerebral amyloid angiopathy region of brain after 1 hr by autoradiography; format: tissue-based; conditions: tested as the 18F-labelled form; procedure, shortened: as §1
# [19] = target: T1, Amyloid-beta precursor protein; assay: Binding affinity to amyloid-beta plaque in cerebral blood vessels of alzheimer's disease patient cerebral amyloid angiopathy region of brain after 1 hr by thioflavin S staining; format: tissue-based; conditions: tested as the 18F-labelled form
# Procedure, shortened: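 Adjacent brain sections were fixed 1 h in 10% neutral buffered formalin. Staining was with 0.025% thioflavin S in 40% ethanol for 3−5 min, then differentiation in 50% ethanol. Sections were viewed by fluorescence microscopy.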
SMILES,Ki [1],Drug uptake (Blood [6]),Drug uptake (Muscle tissue [7]),Drug uptake (Kidney [8]),Drug uptake (Liver [9]),Drug uptake (Brain [10]),Drug uptake (Bone [11]),Drug uptake (Blood [12]),Drug uptake (Muscle tissue [13]),Drug uptake (Kidney [14]),Drug uptake (Liver [15]),Drug uptake (Brain [16]),Drug uptake (Bone [17]),also measured
CNc1ccc(/C=C/c2ccc(OCCOCCOCCF)nc2)cc1,,,,,,,,,,,,,,Activity [2]: Active; Activity [3]: Active; Activity [4]: inactive; Activity [5]: inactive
CNc1ccc(-c2nc3ccc(O)cc3s2)cc1[18F] [FLUTEMETAMOL F 18],0.74 nM,,,,,,,,,,,,,
CNc1ccc(/C=C/c2ccc(OCCOCCOCCOCCn3cc(COCC(COCCOCCOCCF)(COCc4cn(CCOCCOCCOCCOc5ccc(/C=C/c6ccc(NC)cc6)cn5)nn4)COCc4cn(CCOCCOCCOCCOc5ccc(/C=C/c6ccc(NC)cc6)cn5)nn4)nn3)nc2)cc1,468 nM,,,,,,,,,,,,,
CN(C(=O)OC(C)(C)C)c1ccc(/C=C/c2ccc(OCCOCCOCCOCCOCC(COCCOCCOCCOCCOc3ccc(/C=C/c4ccc(N(C)C(=O)OC(C)(C)C)cc4)cn3)OCCF)nc2)cc1,> 1000 nM,,,,,,,,,,,,,
CNc1ccc(/C=C/c2ccc(OCCOCCOCC[18F])cc2)cc1 [FLORBETABEN F18],2.22 nM,,,,,,,,,,,,,
CNc1ccc(/C=C/c2ccc(OCCOCCOCC[18F])nc2)cc1 [FLORBETAPIR F 18],,3.14 % ID/g,1.06 % ID/g,10.9 % ID/g,21.5 % ID/g,7.77 % ID/g,1.43 % ID/g,2.8 % ID/g,1.78 % ID/g,6.31 % ID/g,12.9 % ID/g,1.59 % ID/g,1.22 % ID/g,

# The next lines start with results.
Ki [1],Drug uptake (Blood [6]),Drug uptake (Muscle tissue [7]),Drug uptake (Kidney [8]),Drug uptake (Liver [9]),Drug uptake (Brain [10]),Drug uptake (Bone [11]),Drug uptake (Blood [12]),Drug uptake (Muscle tissue [13]),Drug uptake (Kidney [14]),Drug uptake (Liver [15]),Drug uptake (Brain [16]),Drug uptake (Bone [17]),SMILES,also measured
71.2 nM,,,,,,,,,,,,,CNc1ccc(/C=C/c2ccc(OCCOCCOCCOCCNC(=O)CN(CC(=O)NCCOCCOCCOCCOc3ccc(/C=C/c4ccc(NC)cc4)cn3)C(=O)COCCOCCOCCF)nc2)cc1,
,4.77 % ID/g,0.82 % ID/g,8.13 % ID/g,21.2 % ID/g,0.4 % ID/g,1.3 % ID/g,1.54 % ID/g,1.21 % ID/g,9.36 % ID/g,21.4 % ID/g,0.4 % ID/g,2.34 % ID/g,CNc1ccc(/C=C/c2ccc(OCCOCCOCCOCCOCC(COCCOCCOCCOCCOc3ccc(/C=C/c4ccc(NC)cc4)cn3)OCC[18F])nc2)cc1,
3.24 nM,,,,,,,,,,,,,CNc1ccc(/C=C/c2ccc(OCCOCCOCCOCCOCC(COCCOCCOCCOCCOc3ccc(/C=C/c4ccc(NC)cc4)cn3)OCCF)nc2)cc1,Activity [2]: Active; Activity [3]: Active; Activity [4]: inactive; Activity [5]: inactive; Activity [18]: Active; Activity [19]: Active
,2.55 % ID/g,1.3 % ID/g,14.9 % ID/g,33.5 % ID/g,0.4 % ID/g,1.64 % ID/g,1.32 % ID/g,1.62 % ID/g,13.4 % ID/g,20 % ID/g,0.34 % ID/g,1.8 % ID/g,CNc1ccc(/C=C/c2ccc(OCCOCCOCCOCCOCCOCC(COCCOCCOCCOCCOCCOc3ccc(/C=C/c4ccc(NC)cc4)cn3)OCC[18F])nc2)cc1,
3.86 nM,,,,,,,,,,,,,CNc1ccc(/C=C/c2ccc(OCCOCCOCCOCCOCCOCCOCC(COCCOCCOCCOCCOCCOCCOc3ccc(/C=C/c4ccc(NC)cc4)cn3)OCCF)nc2)cc1,
,3.12 % ID/g,0.65 % ID/g,13.7 % ID/g,30.2 % ID/g,0.29 % ID/g,1.06 % ID/g,1.4 % ID/g,1.29 % ID/g,11.7 % ID/g,16 % ID/g,0.38 % ID/g,1.36 % ID/g,CNc1ccc(/C=C/c2ccc(OCCOCCOCCOCCOCCOCCOCC(COCCOCCOCCOCCOCCOCCOc3ccc(/C=C/c4ccc(NC)cc4)cn3)OCC[18F])nc2)cc1,
7.71 nM,,,,,,,,,,,,,CNc1ccc(/C=C/c2ccc(OCCOCCOCCOCCOCCOCC(COCCOCCOCCOCCOCCOc3ccc(/C=C/c4ccc(NC)cc4)cn3)OCCF)nc2)cc1,
